# Laboratory results from PubChem BioAssay AID822 (SRMLSC, 2007).
# Active and inactive are the calls of the source.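 The calls were made as follows: active = half-maximal effective dose for blocking growth of human endothelial cells at most 100 µM; inactive = the rest.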
# Test system: HUVEC proliferation, viability ATP luminescence
# Experiment: growth suppression of umbilical vein endothelial cells – cell-based, HUVEC, ATP luminescence, dose response (AID 822);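 also: cells exposed to compound for 72 h before the ATP read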
# How it was run: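 Material: HUVEC. Input: 1250 cells per well. Medium: endothelial basal medium (EBM) with 2% fetal bovine serum, collagen-coated wells. Compound: 0.039–20 µM, 0.2% DMSO. Times: compound treatment 72 h, 37 °C. Technique: CellTiter-Glo ATP luminescence. Read-out basis: % viability and fitted EC50. Format: collagen-coated multiwell plates.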
row,SMILES,EC50
1,CCCc1ccc(-c2cc(NC(=O)CSc3n[nH]c(N)n3)n(-c3ccccc3)n2)cc1,8.38 µM
2,OCCNc1nc2ccccc2n1-c1ncnc2sc3c(c12)CCC3,11.4 µM
3,COc1cc2nc(N3CCN(C(=O)c4ccco4)CC3)nc(N)c2cc1OC,11.2 µM
4,CCOc1cc(S(=O)(=O)N2CC=C(c3ccc(F)cc3)CC2)c(OCC)cc1-n1cnnn1,20 µM
5,Oc1ccccc1/C=N/Nc1nccnc1Cl,6.28 µM
6,O=C1CC(c2ccco2)Cc2nc(Nc3nc(-c4ccccc4)c4ccccc4n3)ncc21 (stereo not drawn),7.44 µM
7,CS(=O)(=O)c1nc(-c2cccs2)cc(C(F)(F)F)n1,6.11 µM
8,O=C(Nc1nnc(-c2ccc3c(c2)CCCC3)o1)c1ccc(Cl)cc1Cl,2.25 µM
9,CCCOC(=O)c1ccc(Oc2c(-c3ccc(OC)cc3O)n[nH]c2C)cc1,9.48 µM
10,CCc1ccc(NC(=O)CCc2nc3cccnc3n2Cc2ccc(OC)cc2)cc1,13.3 µM
11,CC1CC(C)(C)CC2(C1)NC(=S)N(c1ccccc1)N2 (stereo not drawn),12.3 µM
12,CC(=O)Nc1ccc(S(=O)(=O)NC2=C(N3CCN(Cc4ccccc4)CC3)C(=O)c3ccccc3C2=O)cc1,6.68 µM
13,CCc1ccc(-c2nc(CN3CCC(C(=O)NCc4ccc(F)cc4)CC3)c(C)o2)cc1,5.89 µM
14,Cc1nn(-c2ccc(Cl)cc2)c2sc(C(=O)N3CCN(c4ccccn4)CC3)cc12,19 µM
15,CCOc1cc(/C=C\c2[nH]c(=O)[nH]c(=O)c2[N+](=O)[O-])ccc1OC(C)CC (stereo not drawn),4.12 µM
16,COc1cc2nc(NCCCN3CCN(C)CC3)n3nc(-c4ccccc4)nc3c2cc1OC,10.5 µM
17,Cn1nc(C(C)(C)C)cc1C(=O)NCc1ccc(N2CCCC2=O)cc1,16 µM
18,COc1cc(/C=C/c2ccc3cccc(OC)c3n2)c(OC(C)=O)c([N+](=O)[O-])c1,6.27 µM
19,CCCCN(Cc1ccco1)C(=O)c1cc2c(=O)[nH]c3ccc(C)cc3c2s1,4.57 µM
20,COc1ccc(CNC(=O)C(C#N)c2nc3ccccc3nc2N2CCN(C)CC2)cc1 (stereo not drawn),6.92 µM
21,CCOC(=O)c1c(C)[nH]c(C(=O)OC/C(O)=C(\C#N)c2nc3ccccc3[nH]2)c1C,11.6 µM
22,COc1ccc(-c2cc(C(=O)Nc3cc(C)n(Cc4ccc(Cl)cc4)n3)no2)cc1OC,9.64 µM
23,CCCCn1c(SCC(=O)Nc2cc(NC(=O)c3ccco3)ccc2C)nc2ccccc2c1=O,12.2 µM
24,c1ccc2c(c1)oc1c(Nc3ccc(CN4CCOCC4)cc3)ncnc12,5.35 µM
25,COc1ccc(NC(=O)c2cc3n(n2)C(C(F)(F)F)CC(c2ccc(OC)cc2)N3)cc1 (stereo not drawn),9.91 µM
26,C=CCc1ccc(OCC(O)CN2CCC(Cc3ccccc3)CC2)c(OC)c1 (stereo not drawn),9.81 µM

row,SMILES,EC50
1,N#CC1=C(N)Oc2cc(Nc3ccccc3)ccc2C1c1ccncc1 (stereo not drawn),1.32 µM
2,Cc1ccc(-c2nc3cccnc3o2)cc1NC(=O)COc1ccc(C(C)(C)C)cc1,9 µM
3,N#C/C(=C/c1ccc(N2CCCCCC2)o1)c1ccc(Cl)cc1,18.3 µM
4,Cc1nn2c(NCCCN(C)C)c3c(nc2c1-c1ccccc1)CCC3,12.2 µM
5,COc1ccc2cc3cc(C(=O)Nc4ccc5c(c4)OCO5)oc3nc2c1,4.64 µM
6,COc1ccccc1-c1cc(C(=O)Nc2cc(C)n(Cc3ccc(Cl)cc3)n2)no1,5.84 µM
7,C=CCN1C(=Nc2cccnc2)SCC1(O)c1ccc(C)cc1 (stereo not drawn),11.2 µM
8,Cc1ccc(-c2nn3c(C)nnc3s2)cc1NC(=O)c1ccc(-c2cccc(Cl)c2)o1,4.71 µM
9,Oc1ccccc1-c1cc(-c2ccccc2Cl)[nH]n1,12.5 µM
10,Cc1cccc(Nc2nc(NCc3ccco3)nc(N3CCOCC3)n2)c1,2.15 µM
11,COc1ccc(C(=O)Nc2ccccc2C(=O)N(Cc2ccco2)C(C(N)=O)C(C)C)cc1 (stereo not drawn),14.6 µM
12,CC(C)=CCC/C(C)=C/CCC(C)NCCN1CCNCC1 (stereo not drawn),14.6 µM
13,COc1cc(NC(=O)Nc2cccc(Cl)c2)c(OC)cc1NC(=O)CN1CCCCC1,5.49 µM
14,O=c1[nH]c(Nc2nc3ccccc3o2)nc2c1CCCC2,17.3 µM
15,Cc1cc(NC(=O)c2cc(-c3ccncc3)nc3c(C)cccc23)no1,6.87 µM
16,CCOC(=O)c1c(OCC)[nH]c2c1cc(O)c1ccccc12,17.4 µM
17,COc1ccc(NC(=O)c2ccccc2NC(=O)COc2ccccc2)cc1,11.2 µM
18,O=C(Nc1ccc2nn(-c3ccccc3)nc2c1)c1ccc2c(c1)OCCO2,20 µM
19,COc1ccc(N/N=C2/CCCCC2=O)cc1,3.51 µM
20,O=C(C#Cc1cccc([N+](=O)[O-])c1)c1ccccc1,20.3 µM
21,CCCOC(=O)c1ccc(Oc2cn[nH]c2-c2ccc(OC)cc2O)cc1,12.3 µM
22,CCc1cc(-c2n[nH]c(C)c2Oc2ccc(C(C)C)cc2)c(O)cc1O,6.36 µM
23,Cn1cc(SCC(=O)Nc2nc3ccccc3s2)c2ccccc21,6.29 µM
24,Cc1nn(Cc2ccc(Cl)c(Cl)c2)c(C)c1NC(=O)c1cc(-c2ccc3c(c2)OCO3)on1,1.35 µM
25,CCOC(=O)Cc1c(C)nc2c(-c3cccc(Br)c3)c[nH]n2c1=O,3.01 µM
26,CCn1c(=N)n(CC(=O)C23CC4CC(CC(C4)C2)C3)c2ccccc21,8.77 µM

row,SMILES,EC50
1,Cc1nn(Cc2c(Cl)cccc2Cl)c(C)c1NC(=O)c1cc(C(C)C)on1,13.6 µM
2,CCOC(=O)c1c(NC(=O)CCl)sc(C(=O)N(CC)CC)c1C,12.3 µM
3,CC1(c2ccccc2)CC(C)(C)N2C(=O)C3(C(C#N)=C(N)Oc4cc(O)ccc43)c3cccc1c32 (stereo not drawn),6.69 µM
4,CCN1CCN(c2ncc(C(=O)Nc3cc(Cl)c(OC)cc3OC)c3ccccc23)CC1,14.2 µM
5,O=C(Nc1ccc(OC(F)F)c(Cl)c1)Nc1ccc2c(c1)OCO2,14.8 µM
6,CCCc1nc(SCC(=O)N2CCC(Cc3ccccc3)CC2)c2c(=O)n(C)c(=O)n(C)c2n1,10.5 µM
7,O=C(c1ccc(F)cc1)C(CN1CCOCC1)c1ccccc1 (stereo not drawn),5.11 µM
8,O=C1Nc2ccccc2/C1=C/C(=O)c1cccs1,7.52 µM
9,CCOc1ccc2nc(NC(=O)CN3CCC(n4nnc5cc(F)ccc54)CC3)sc2c1,8.42 µM
10,COc1ccc2nc3oc(C(=O)N4CCN(c5ccccc5F)CC4)cc3cc2c1,15.5 µM
11,CCOC(=O)c1c(NC(=O)CSc2nc(C)cc(C)c2C#N)sc(C(C)=O)c1C,4.87 µM
12,CC1(C)CC(=O)C2=C(C1)Oc1nc3ccccc3cc1C2C(C#N)C#N (stereo not drawn),11.4 µM
13,COC(=O)c1c(NC(=O)c2ccco2)sc(C(=O)Nc2ccc(F)cc2)c1C,2.98 µM
14,CC(=O)Oc1ccc(N(C(C)=O)S(=O)(=O)c2cccs2)c2ccccc12,9 µM
15,CCOc1cc2nc(-c3ccc(OC)c(OC)c3)nc(N3CCOCC3)c2cc1OC,5.27 µM
16,Brc1ccccc1OCCCn1cnc2ccccc21,13.2 µM
17,Cc1ccc(-c2csc3ncnc(Sc4nnc(CN5CCCCCC5=O)o4)c23)cc1,5.55 µM
18,Cc1ccccc1-c1nc(CN2CCC(C(=O)NCCC3=CCCCC3)CC2)c(C)o1,6.73 µM
19,O=C(Nc1ccc2nn(-c3ccccc3)nc2c1)c1ccc2c(c1)OCO2,20.8 µM
20,Cc1ccc2[nH]c3c(c2c1)CCC3=O,14.7 µM
21,Cc1ccc(-c2nnc(SCC(=O)Nc3ccccc3F)o2)cc1,19.2 µM
22,O/N=C1\CC/C(=N\O)c2nn(-c3ccccc3Cl)nc21,> 10 µM (inactive)
23,CCOC(=O)C1=C(N)n2c(s/c(=C/c3ccco3)c2=O)=C(C(=O)OC)C1c1ccco1 (stereo not drawn),5.98 µM
24,Cc1ccc(C)c(N2CCN(CCCNC(=O)Cn3cc4c(n3)CCCCC4)CC2)c1,10.9 µM
25,CC(=O)c1cccc(NC(=O)Nc2ccc3c(c2)N(C)C(=O)CS3)c1,9.94 µM
26,Cc1cc2c(N=O)c(NO)ccc2[nH]1,5.96 µM
